# Assay results from ChEMBL document CHEMBL1153564 (Antimicrob Agents Chemother, 2008).
# Calls of active or inactive are those of the source. The calls are words filed in the database; no cut-off is given here. Starred links: 1 amine or outer side, 2 acyl side, 3 side chain; linkers in the order of their positions; H or OH if unused. Positions of bridges follow the written chain, without caps; N, C: chain ends. Non-standard residues stand in square brackets, D forms with d. Residues, ends and D or L forms follow the SMILES beside them. *: point of attachment. pTerphenylCO(4''-OnC5H11) = CCCCCOc1ccc(-c2ccc(-c3ccc(C(=O)*)cc3)cc2)cc1; Orn(4R-OH,5R-OH) = O=C([C@H](C[C@@H](O)[C@@H](O)N[*:3])N[*:1])[*:2]; hTyr(3S-OH,4S-OH) = N[C@H](C(=O)O)[C@H](O)[C@@H](O)c1ccc(O)cc1; Pro(3S-OH,4S-Me) = C[C@H]1CN[C@H](C(=O)O)[C@H]1O; Hyp = O=C(O)[C@@H]1C[C@@H](O)CN1
# Tests used:
# Nakaseomyces glabratus [1] = experiment: Antifungal activity against Candida glabrata 5376 infected in neutropenic ICR/Swiss mouse candidiasis model assessed as dose required for 1-log10 reduction in […] per kidney administered intraperitoneally every 48 hrs up to 4 days measured per 96 hrs; assay type: functional
# Summary of the method: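 Neutropenic ICR/Swiss mice infected i.v. with the strain; therapy began 2 h later. Total doses of 1.25–320 mg/kg/96 h were given i.p. as 1, 2, 4 or 6 doses (q96h, q48h, q24h, q16h), three mice per regimen. Kidney CFU were counted after 4 days. Effect is the change from untreated controls at the end of therapy.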
# Nakaseomyces glabratus [2] = experiment: Antifungal activity against Candida glabrata 5376 infected in neutropenic ICR/Swiss mouse candidiasis model assessed as reduction of […] in kidney at 20 mg/kg, ip administered 2 hrs postinfection as single dose measured within 1 to 4 hrs post dosing by time-kill assay; assay type: functional, organism-based; set-up: dose 20 mg/kg
# Summary of the method: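 Neutropenic mice were infected i.v. and 2 h later given a single i.p. dose (1.25, 5 or 20 mg/kg). Groups of three treated and three control mice were killed at intervals over 96 h, and kidney CFU were counted on SDA (limit 100 CFU/ml). The post-antifungal effect is t − c: the time for a 1 log10 CFU/kidney increase once serum levels fall below the MIC in treated mice, minus the same time in controls.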
# Nakaseomyces glabratus [3] = experiment: Antifungal activity against Candida glabrata 5592 infected in neutropenic ICR/Swiss mouse candidiasis model assessed as dose required to maintain […] of 1.83 +/- 0.54 log10CFU per kidney administered intraperitoneally every 24 hrs up to 4 days measured per 24 hrs; assay type: functional
# Nakaseomyces glabratus [4] = experiment: Antifungal activity against Candida glabrata 5376 infected in neutropenic ICR/Swiss mouse candidiasis model assessed as dose required to maintain […] burden of 1.83 +/- 0.54 log10CFU per kidney administered intraperitoneally every 24 hrs up to 4 days measured per 24 hrs; assay type: functional
# Candida albicans [5] = experiment: Antifungal activity against Candida albicans K-1 infected in neutropenic ICR/Swiss mouse candidiasis model assessed as prolongation of fungal growth suppression at 5 mg/kg, ip administered 2 hrs postinfection as single dose by time-kill assay; assay type: functional; conditions: route intraperitoneal
# Summary of the method: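 Single ip dose (20, 5 or 1.25 mg/kg) given 2 h after iv infection of neutropenic mice with K-1. Three treated and three control mice were sampled at intervals over 96 h for kidney CFU. PAFE is the time for treated burden to rise 1 log10 after serum levels fall below MIC, minus the same time in controls. Free drug was taken as 1%.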
# Serum = experiment: Fraction unbound in Candida glabrata 5376-infected neutropenic ICR/Swiss mouse serum at 20 mg/kg, ip administered 2 hrs postinfection as single dose measured after 32 hrs; assay type: ADME, organism-based; set-up: dose 20 mg/kg, route intraperitoneal; conditions: in vivo
# Candida albicans [6] = experiment: Antifungal activity against Candida albicans K-1 infected in neutropenic ICR/Swiss mouse candidiasis model assessed as dose required for 1-log10 reduction in […] per kidney administered intraperitoneally every 16 hrs up to 4 days measured per 96 hrs; assay type: functional
# Summary of the method: (§1)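 Neutropenic mice were infected iv with C. albicans K-1 2 h before therapy. Total doses of 1.25, 5, 20, 80 and 320 mg/kg/96 h were split into 1, 2, 4 or 6 ip doses (q96h, q48h, q24h, q16h), three mice per regimen. Effect is the log10 CFU/kidney relative to untreated controls at 96 h. Static and 1-log doses were taken from a Hill model fit.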
# Nakaseomyces glabratus [7] = experiment: Antifungal activity against Candida glabrata 570 infected in neutropenic ICR/Swiss mouse candidiasis model assessed as dose required for 1-log10 reduction in […] per kidney administered intraperitoneally every 24 hrs up to 4 days measured per 24 hrs; assay type: functional
# Summary of the method: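 Neutropenic mouse disseminated candidiasis, with i.p. therapy starting 2 h after i.v. infection. Five total doses of 0.078–20 mg/kg/24 h were given q24h for 4 days, three mice per dose. Kidney CFU were counted at the end and compared with untreated controls. The dose giving a 1 log10 CFU/kidney reduction was derived from the sigmoid Hill dose–effect model.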
# Candida albicans [8] = experiment: Antifungal activity against Candida albicans K-1 infected in neutropenic ICR/Swiss mouse candidiasis model assessed as dose required for 1-log10 reduction in […] per kidney administered intraperitoneally every 48 hrs up to 4 days measured per 96 hrs; assay type: functional; summary of the method: as §1
# Candida albicans [9] = experiment: Antifungal activity against Candida albicans K-1 infected in neutropenic ICR/Swiss mouse candidiasis model assessed as dose required for 1-log10 reduction in […] per kidney administered intraperitoneally once every 96 hrs measured per 96 hrs; assay type: functional; summary of the method: as §1
# Candida tropicalis = experiment: Antifungal activity against Candida tropicalis 98-234 assessed as partial growth inhibition after 24 hrs by CLSI end point method; assay type: functional; conditions: 98-234, 24 h
# Nakaseomyces glabratus [10] = experiment: Antifungal activity against Candida glabrata 513 assessed as complete growth inhibition after 24 hrs by CLSI end point method; assay type: functional; conditions: Nakaseomyces glabratus, 513, 24 h
# Summary of the method: (§2)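 Two end points were read against the drug-free control well: partial growth inhibition (the CLSI end point) and complete inhibition. Run in duplicate on four separate occasions; the value is the mean. Drug stock was made in DMSO and diluted in 0.9% NaCl.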
# [11] = Cmax in human at 100 mg/day; assay type: ADME, organism-based; set-up: dose 100 mg/day; conditions: in vivo
# Nakaseomyces glabratus [12] = experiment: Antifungal activity against Candida glabrata 5376 assessed as complete growth inhibition after 24 hrs by CLSI end point method; assay type: functional; conditions: Nakaseomyces glabratus, 5376, 24 h; summary of the method: as §2
# Nakaseomyces glabratus [13] = experiment: Antifungal activity against Candida glabrata 37661 assessed as complete growth inhibition after 24 hrs by CLSI end point method; assay type: functional; conditions: Nakaseomyces glabratus, 37661, 24 h; summary of the method: as §2
# Candida albicans [14] = experiment: Antifungal activity against Candida albicans K-1 infected in neutropenic ICR/Swiss mouse candidiasis model assessed as fungal count per kidney administered 2 hrs postinfection measured up to 48 hrs; assay type: functional
# Summary of the method: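 Untreated neutropenic mice infected via the tail vein (inoculum about 6.1 log10 CFU/ml, 0.1 ml). Growth is the rise in kidney CFU over 48 h. Kidneys were homogenised, serially diluted 1:10 and plated on SDA for 24 h at 35°C. Mean of three mice.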
# Nakaseomyces glabratus [15] = experiment: Antifungal activity against Candida glabrata 37661 infected in neutropenic ICR/Swiss mouse candidiasis model assessed as fungal count per kidney administered 2 hrs postinfection measured up to 48 hrs; assay type: functional
# Summary of the method: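 Female ICR/Swiss mice (23–27 g) made neutropenic with cyclophosphamide s.c. (150 mg/kg day −4, 100 mg/kg day −1, 100 mg/kg day +2). Infected by tail vein with 0.1 ml inoculum (~6.1 log10 CFU/ml). Kidneys of untreated mice were homogenised and plated on SDA for 24 h at 35°C. Growth over 48 h is given as log10 CFU/kidney.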
# [16] = AUC (0 to infinity) in serum of neutropenic ICR/Swiss mouse candidiasis model at 80 mg/kg, ip by reverse-phase high-pressure liquid chromatography; assay type: ADME, organism-based; set-up: time infinity, dose 80 mg/kg, route intraperitoneal
# Summary of the method: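 Single ip dose in 0.2 ml to infected neutropenic mice. Serum from groups of three isoflurane-anaesthetised mice at 1, 4, 8, 12, 24 and 48 h, stored −80°C. Drug measured by reverse-phase HPLC with fluorescence detection against loratadine internal standard (calibration 10–50,000 ng/ml). Noncompartmental analysis; AUC by trapezoidal rule.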
# [17] = Protein binding in Candida albicans K-1 infected neutropenic ICR/Swiss mouse serum after 30 mins by arithmetic dilution method; assay type: ADME, organism-based; conditions: read-out: PB (converted)
compound,measurement,setting,value
"CCCCCOc1ccc(-c2ccc(-c3ccc(C(=O)N[C@H]4C[C@@H](O)[C@@H](O)NC(=O)[C@@H]5[C@@H](O)[C@@H](C)CN5C(=O)[C@H]([C@@H](C)O)NC(=O)[C@H]([C@H](O)[C@@H](O)c5ccc(O)cc5)NC(=O)[C@@H]5C[C@@H](O)CN5C(=O)[C@H]([C@@H](C)O)NC4=O)cc3)cc2)cc1 [ANIDULAFUNGIN] ({pTerphenylCO(4''-OnC5H11)}-[Orn(4R-OH,5R-OH)]T[Hyp][hTyr(3S-OH,4S-OH)]T[Pro(3S-OH,4S-Me)]; lactam 1-C)",Activity,Nakaseomyces glabratus [1],27.4 mg/kg
same,Activity,Nakaseomyces glabratus [2],Active
same,Activity,Nakaseomyces glabratus [3],3.57 mg/kg
same,Activity,Nakaseomyces glabratus [4],6.8 mg/kg
same,Activity,Candida albicans [5],>96 h
same,Fu,Serum,1%
same,Activity,Candida albicans [6],38.3 mg/kg
same,Activity,Nakaseomyces glabratus [7],3.72 mg/kg
same,Activity,Candida albicans [8],9.19 mg/kg
same,Activity,Candida albicans [9],4.97 mg/kg
same,MIC,Candida tropicalis,0.015 µg/mL
same,MIC,Nakaseomyces glabratus [10],0.12 µg/mL
same,Cmax,[11],11000 ng/mL
same,MIC,Nakaseomyces glabratus [12],0.06 µg/mL
same,MIC,Nakaseomyces glabratus [13],2 µg/mL
same,log10cfu,Candida albicans [14],4
same,log10cfu,Nakaseomyces glabratus [15],0.96
same,AUC(0-inf),[16],1980 µg·h/mL
same,fraction unbound at 0.5 h,[17],0.2
